The results in this text go back to ChEMBL document CHEMBL1133693, “Peptide and peptide mimetic inhibitors of antigen presentation by HLA-DR class II MHC molecules. Design, structure-activity relationships, and X-ray crystal structures” (J Med Chem, 2000).

Non-standard residues stand in square brackets, D forms with d. Residues, ends and D or L forms follow the SMILES beside them. Cha = N[C@@H](CC1CCCCC1)C(=O)O; NMeL = CN[C@@H](CC(C)C)C(=O)O; NMeA = CN[C@@H](C)C(=O)O

Series [1] in a line: Degradation half-time was evaluated. The series is classed as ADME. In outline: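 Each test peptide at 1.0 mg/mL in pH 6.0 phosphate buffer (88 mM KH2PO4, 12 mM Na2HPO4, 1.33 mM EDTA, 2.0 mM cysteine, internal standard) was prewarmed to 32 °C. Cathepsin B was preactivated 5 min at 37 °C and added at 0.3 U per micromole of compound. Half-time from ln(A0 − A) vs time, t1/2 = 0.693/k.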

A further series has as its target Cathepsin B (Bos taurus) (UniProt P07688). The series is described as follows: Percent of original compound remaining with cathepsin B after incubation for 4 hrs was determined by HPLC.
Series [2] in a line: Mean relative potency is the ratio of potencies of 'Ac-(Cha)RAMASL-NH2' and compound, to inhibit MHC class II DRB1*0101. In outline: (§1)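 Scintillation proximity competition assay. Test compounds competed against the radioligand, and bound counts were read by scintillation. Ac-(Cha)RAMASL-NH2 was run as standard competitor in every run. Potency is the ratio of standard IC50 to compound IC50.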

Series [3] is described as follows: Mean relative potency is the ratio of potencies of 'Ac-(Cha)RAMASL-NH2' and compound, to inhibit MHC class II DRB1*0401. In outline: as §1
Series [4] deals with T-cell. The series is described as follows: T-cell inhibitory potency relative to the IC50 of a(Cha)AAAKTAAAAa-NH2 MHC class II DRB1*0101. The class given is functional, Homo sapiens.
For series [5], the system named is T-cell. The series is described as follows: T-cell inhibitory potency relative to the IC50 of a(Cha)AAAKTAAAAa-NH2 in MHC class II DRB1*0401. The series is classed as functional, Homo sapiens.
Series [6] has as its system T-cell. Kind of series: T-cell inhibitory potency relative to the IC50 of a(Cha)AAAKTAAAAa-NH2 iMHC class II DRB1*0101. The series is classed as functional, Homo sapiens.
Series [7] in a line: Mean relative potency is the ratio of potencies of 'Ac-(Cha)RAMASL-NH2' and compound, to inhibit MHC class II DRB1*0404. In outline:
as §1

For orientation: half-life means the time needed for the level to fall by half in the phase considered. Higher therefore signals slow loss. Take `CSCC[C@H](NC(=O)[C@H](C)N(C)C(=O)[C@H](CCCN=C(N)N)NC(=O)[C@H](CC1CCCCC1)NC(C)=O)C(=O)N(C)[C@@H](C)C(=O)N[C@@H](CO)C(=O)N(C)[C@@H](CC(C)C)C(N)=O` (Ac-[Cha]R[NMeA]M[NMeA]S[NMeL]-NH2): in series [1], the half-life is 10700 min. The % remaining at Cathepsin B (Bos taurus) was determined as 99%.
`CSCC[C@H](NC(=O)[C@H](C)NC(=O)[C@H](CCCN=C(N)N)NC(=O)[C@H](CC1CCCCC1)NC(C)=O)C(=O)N[C@@H](C)C(=O)N[C@@H](CO)C(=O)N(C)[C@@H](CC(C)C)C(N)=O` yielded a half-life in series [1] of 4.6 min.
In the case of `CSCC[C@H](NC(=O)[C@H](C)NC(=O)[C@H](CCCN=C(N)N)NC(=O)[C@H](CC1CCCCC1)NC(C)=O)C(=O)N(C)[C@@H](C)C(=O)N[C@@H](CO)C(=O)N[C@@H](CC(C)C)C(N)=O` (Ac-[Cha]RAM[NMeA]SL-NH2), the half-life in series [1] turned out to be 7.3 min. Also, the figures for the Mean relative potency in series [2] and in series [3] were 1.22 and 0.6, respectively. In addition, the % remaining on Cathepsin B (Bos taurus) was found to be 0%.
`CSCC[C@@H](NC(=O)[C@H]1Cc2ccccc2CN1C(=O)[C@H](CCCN=C(N)N)NC(=O)[C@H](CC1CCCCC1)NC(C)=O)C(=O)N1CCC(c2ccccc2)[C@@H]1C(=O)N[C@@H](CO)C(=O)N(C)[C@@H](CC(C)C)C(N)=O` (stereo partly specified): the T-cell inhibition was found to be 2.5 in the series on T-cell [4] and 2.7 in the series on T-cell [5]. Besides, the Mean relative potency is 0.49 in series [2] and 0.22 in series [3]. Also, the % remaining at Cathepsin B (Bos taurus) turned out to be 116%.
For `CSCC[C@H](NC(=O)[C@H](C)NC(=O)[C@H](CCCN=C(N)N)NC(=O)[C@H](CC1CCCCC1)NC(C)=O)C(=O)N[C@@H](C)C(=O)N[C@@H](CO)C(=O)N[C@@H](CC(C)C)C(N)=O` (Ac-[Cha]RAMASL-NH2), the results for the T-cell inhibition in the series with T-cell [6] and in the series on T-cell [5] were 0.12 and 0, respectively. In series [1], this compound gave a half-life of 3 min. Moreover, the Mean relative potency in series [7], in series [2] and in series [3] was 1 in each case. The % remaining on Cathepsin B (Bos taurus) worked out at 0%.
`CSCC[C@H](NC(=O)[C@H](C)NC(=O)[C@H](CCCN=C(N)N)NC(=O)[C@H](CC1CCCCC1)NC(C)=O)C(=O)N(C)[C@@H](C)C(=O)N[C@@H](CO)C(=O)N(C)[C@@H](CC(C)C)C(N)=O` (Ac-[Cha]RAM[NMeA]S[NMeL]-NH2) displayed a half-life in series [1] of 4.8 min. In addition, on Cathepsin B (Bos taurus), the % remaining was 0%.
